Data set [1] is described as follows: Cytotoxicity against Swiss mouse peritoneal macrophages after 24 hrs by MTT assay. Format: cell-based, Peritoneal macrophage cell. Summed up: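 Macrophages were collected from Swiss mice 5 days after thioglycollate (3%) elicitation. About 1 x 10^6 cells per well were incubated in RPMI 1640 with 10% heat-inactivated FBS and compound for 24 h at 37°C, 5% CO₂. MTT was added for 4 h, followed by 10% SDS, and absorbance was read at 540 nm. CC50 was obtained by probit regression.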
For orientation: Formazan colour is commonly taken as a measure of viable cells.

The nature of data set [2]: Toxicity in human RBC assessed as induction of hemolytic activity after 1 hr by spectrometer analysis. The data set is classed as cell-based, Erythrocyte. The settings on record: red blood cells (RBC). In short, it runs like this:
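A 5% suspension of human erythrocytes in PBS was mixed 4:1 with serial compound dilutions and incubated 1 h at 37°C. The reaction was stopped with PBS (pH 7.2) and spun 10 min at 1000 x g, and supernatant absorbance was read at 540 nm. Haemolysis was expressed relative to a drug-free blank and to water-induced total lysis. HC50 was obtained by probit regression.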

Data set [3] in a line: Selectivity index, ratio of CC50 for Swiss mouse peritoneal macrophages to IC50 for promastigotes of Leishmania amazonensis IFLA/BR/67/PH8. Format: functional. In short, it runs like this:
(§1)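 Promastigote values came from haemocytometer counts after 72 h at 25°C. Axenic amastigote values came from MTT readings after 24 h at 32°C, using amastigotes differentiated at pH 4.6. All 50% values were obtained by probit regression.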

The nature of data set [4]: Selectivity index, ratio of HC50 for human RBC to IC50 for promastigotes of Leishmania amazonensis IFLA/BR/67/PH8. Summed up: as §1
A short description of data set [5]: Selectivity index, ratio of CC50 for Swiss mouse peritoneal macrophages to EC50 for axenic amastigotes of Leishmania amazonensis IFLA/BR/67/PH8. Summed up: as §1
The nature of data set [6]: Selectivity index, ratio of HC50 for human RBC to IC50 for axenic amastigotes of Leishmania amazonensis IFLA/BR/67/PH8. In short, it runs like this: as §1
Data set [7] relates to Leishmania amazonensis. The data set is described as follows: Antileishmanial activity against promastigotes of Leishmania amazonensis IFLA/BR/67/PH8 assessed as induction of early apoptosis using Annexin-V staining at IC50 after 4 hrs by flow cytometry (reference value: 8.3%). The data set is classed as functional. For orientation: Flow cytometry measures light scatter and fluorescence of single cells or particles in a stream.

The subject of data set [8] is Leishmania amazonensis. The data set is described as follows: Antileishmanial activity against promastigotes of Leishmania amazonensis IFLA/BR/67/PH8 assessed as induction of early apoptosis using Annexin-V staining at 2 times IC50 after 4 hrs by flow cytometry (reference value: 8.3%). The data set is classed as functional.
Data set [9] concerns Leishmania amazonensis. The data set is described as follows: Antileishmanial activity against promastigotes of Leishmania amazonensis IFLA/BR/67/PH8 assessed as induction of early apoptosis using Annexin-V staining at 4 times IC50 after 4 hrs by flow cytometry (reference value: 8.3%). The data set is classed as functional.
Data set [10] relates to Leishmania amazonensis. The data set is described as follows: Antileishmanial activity against promastigotes of Leishmania amazonensis IFLA/BR/67/PH8 assessed as induction of late apoptosis using Annexin-V/PI staining at IC50 after 4 hrs by flow cytometry (reference value: 12.05%). Format: functional.
The subject of data set [11] is Leishmania amazonensis. The data set is described as follows: Antileishmanial activity against promastigotes of Leishmania amazonensis IFLA/BR/67/PH8 assessed as induction of late apoptosis using Annexin-V/PI staining at 2 times IC50 after 4 hrs by flow cytometry (reference value: 12.05%). The data set is classed as functional.
Data set [12] concerns Leishmania amazonensis. The data set is described as follows: Antileishmanial activity against promastigotes of Leishmania amazonensis IFLA/BR/67/PH8 assessed as induction of late apoptosis using Annexin-V/PI staining at 4 times IC50 after 4 hrs by flow cytometry (reference value: 12.05%). Format: functional.
Data set [13] deals with Leishmania amazonensis. The data set is described as follows: Antileishmanial activity against promastigotes of Leishmania amazonensis IFLA/BR/67/PH8 assessed as induction of necrosis using Annexin-V-FITC/PI staining at 4 times IC50 after 4 hrs by flow cytometry (reference value: 2.6%). The data set is classed as functional.
The test system of data set [14] is Leishmania amazonensis. The data set is described as follows: Antileishmanial activity against promastigotes of Leishmania amazonensis IFLA/BR/67/PH8 assessed as induction of DNA fragmentation at 1 to 4 times IC50 after 24 hrs by agarose gel electrophoresis. The data set is classed as functional, organism-based. In short, it runs like this: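 Genomic DNA was extracted with phenol/chloroform and run on agarose with GelRed (1:500) for 1 h at […]. Fragmentation was viewed under UV as a qualitative read-out.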

The subject of data set [15] is Leishmania amazonensis. The data set is described as follows: Antileishmanial activity against axenic amastigotes of Leishmania amazonensis IFLA/BR/67/PH8 infected in Swiss mouse peritoneal macrophages assessed as reduction of survival rate after 24 hrs by light microscopy analysis. The data set is classed as functional, organism-based. Summed up:
(§2)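 Peritoneal macrophages were plated on glass coverslips at 1 x 10^6 cells/mL in supplemented RPMI 1640 and allowed to adhere for 2 h at 34°C, 5% CO₂. They were infected for 3 h with stationary-phase promastigotes at 10 parasites per macrophage, washed with PBS, then exposed to compound for 24 or 72 h. Coverslips were fixed and Panoptic-stained, and 300 macrophages per coverslip were counted by light microscopy. EC50 was derived by probit regression.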

For data set [16], the system named is Leishmania amazonensis. The data set is described as follows: Antileishmanial activity against axenic amastigotes of Leishmania amazonensis IFLA/BR/67/PH8 infected in Swiss mouse peritoneal macrophages assessed as reduction of survival rate after 72 hrs by light microscopy analysis. The data set is classed as functional, organism-based. Summed up: as §2
For data set [17], the system named is Peritoneal macrophage cell. The data set is described as follows: Immunomodulatory activity in Swiss mouse peritoneal macrophages infected with promastigotes form of Leishmania amazonensis IFLA/BR/67/PH8 assessed as increase of TNFalpha production at 6.25 to 25 uM after 72 hrs by sandwich ELISA. The data set is classed as functional, cell-based. In short, it runs like this: (§3)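 Supernatants came from infected macrophages treated for 72 h at 37°C, 5% CO₂. TNF-α, IL-12 and IL-10 were measured by sandwich ELISA at 450 nm against murine recombinant cytokine standards. NO was estimated as nitrite by the Griess reaction at 540 nm against a sodium nitrite standard. LPS (10 mg/L) served as positive control. Three experiments were run in triplicate.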

Data set [18] relates to Peritoneal macrophage cell. The data set is described as follows: Immunomodulatory activity in Swiss mouse peritoneal macrophages infected with promastigotes form of Leishmania amazonensis IFLA/BR/67/PH8 assessed as increase of IL-12 production at 6.25 to 25 uM after 72 hrs by sandwich ELISA. The data set is classed as functional, cell-based. In short, it runs like this:
as §3
In general terms: In an ELISA, binding on a coated surface is turned into a signal by an enzyme label.

Data set [19] relates to Peritoneal macrophage cell. The data set is described as follows: Immunomodulatory activity in Swiss mouse peritoneal macrophages infected with promastigotes form of Leishmania amazonensis IFLA/BR/67/PH8 assessed as increase of nitric oxide production at 6.25 to 25 uM after 72 hrs by Griess assay. The data set is classed as functional, cell-based. In short, it runs like this:
as §3

Data set [20] concerns Peritoneal macrophage cell. The data set is described as follows: Immunomodulatory activity in Swiss mouse peritoneal macrophages infected with promastigotes form of Leishmania amazonensis IFLA/BR/67/PH8 assessed as increase of IL-10 production at 6.25 to 25 uM after 72 hrs by sandwich ELISA. The data set is classed as functional, cell-based. In short, it runs like this: as §3

In data set [21] the test system is Leishmania amazonensis. The data set is described as follows: Antileishmanial activity against promastigotes of Leishmania amazonensis IFLA/BR/67/PH8 assessed as induction of necrosis using Annexin-V-FITC/PI staining at IC50 after 4 hrs by flow cytometry (reference value: 2.6%). The data set is classed as functional.
Data set [22] relates to Leishmania amazonensis. The data set is described as follows: Antileishmanial activity against promastigotes of Leishmania amazonensis IFLA/BR/67/PH8 assessed as induction of necrosis using Annexin-V-FITC/PI staining at 2 times IC50 after 4 hrs by flow cytometry (reference value: 2.6%). Format: functional.
The subject of data set [23] is Leishmania amazonensis. The data set is described as follows: Antileishmanial activity against promastigotes of Leishmania amazonensis IFLA/BR/67/PH8 assessed as viable cells using Annexin-V staining at IC50 after 4 hrs by flow cytometry (reference value: 77%). Format: functional.
Data set [24] has as its system Leishmania amazonensis. The data set is described as follows: Antileishmanial activity against promastigotes of Leishmania amazonensis IFLA/BR/67/PH8 assessed as viable cells using Annexin-V staining at 2 times IC50 after 4 hrs by flow cytometry (reference value: 77%). The data set is classed as functional.
Data set [25] concerns Leishmania amazonensis. The data set is described as follows: Antileishmanial activity against promastigotes of Leishmania amazonensis IFLA/BR/67/PH8 assessed as viable cells using Annexin-V staining at 4 times IC50 after 4 hrs by flow cytometry (reference value: 77%). Format: functional.
Data set [26] concerns Leishmania amazonensis. The data set is described as follows: Antileishmanial activity against axenic amastigotes of Leishmania amazonensis IFLA/BR/67/PH8 after 24 hrs by MTT assay. The note with it: IFLA/BR/67/PH8, 24 h.
Data set [27] concerns Leishmania amazonensis. The data set is described as follows: Antileishmanial activity against promastigotes of Leishmania amazonensis IFLA/BR/67/PH8 after 72 hrs by Neubauer haemocytometer counting. The settings on record: IFLA/BR/67/PH8, 72 h.
A short description of data set [28]: Ratio of compound CC50 to meglumine antimoniate CC50 for Swiss mouse peritoneal macrophages. Format: ADME, cell-based, Peritoneal macrophage cell.
Data set [29] can be described thus: Ratio of compound HC50 to meglumine antimoniate HC50 for human RBC. Format: ADME, cell-based. The note with it: erythrocyte.
For data set [30], the system named is Leishmania amazonensis. The data set is described as follows: Antileishmanial activity against axenic amastigotes of Leishmania amazonensis IFLA/BR/67/PH8 infected in Swiss mouse peritoneal macrophages assessed as reduction of survival rate at 300 mg/L after 72 hrs by light microscopy analysis. Format: functional, organism-based. Summed up: as §2
Data set [31] has as its system Leishmania amazonensis. The data set is described as follows: Antileishmanial activity against axenic amastigotes of Leishmania amazonensis IFLA/BR/67/PH8 infected in Swiss mouse peritoneal macrophages assessed as reduction of survival rate at 50 to 300 mg/L after 24 hrs by light microscopy analysis. The data set is classed as functional, organism-based. In short, it runs like this:
as §2

Active and inactive are the calls of the source. The rule behind the calls is not given here.

For orientation: CC50 means the concentration that lowers cell viability or growth by half. One may read the HC50 as the concentration giving 50% haemolysis. The term EC50 denotes the concentration at which the effect is half-maximal. Low values mean higher potency in that assay, high ones lower potency in that assay. As a reminder, the IC50 is the point on the concentration scale where inhibition reaches its midpoint. High values mean weaker potency, low ones greater potency.

The compound `N#Cc1c(/N=C/c2cc3ccccc3[nH]2)sc2c1CCCCC2` returned a 50% cytotoxic concentration (CC50) at 24 h in data set [1] of 49.1 µM. Moreover, the 50% haemolytic concentration (HC50) at 1 h in [2] was 721 µM. The “Ratio CC50/IC50” value in [3] was 6.65. The Selectivity Index in data set [4] is 97.9; in data set [6], 45.5. For the same compound, in data set [5], the “Ratio CC50/EC50” value is reported as 3.1. In addition, the Activity in [7] is on record as 4.07%; in data set [8] it was 3.5%; in data set [9], 4.06%; in data set [10], 11.6%; in data set [11], 15.6%; in data set [12] it was 25.2%. In addition, the Activity in data set [13] was 54.9%; in data set [15] it was “Dose-dependent effect”; in data set [16], “Dose-dependent effect”; in data set [21] it was 12.1%; in data set [22], 31.6%; in data set [23], 72.2%. The Activity stood at 19% in data set [24] and 15.7% in [25]. Moreover, the outcome in data set [14] was Active. The result in [17], in data set [18], in data set [19] and in [20] was inactive. Besides, the concentration giving a half-maximal response (EC50) in data set [26] came to 15.8 µM. In addition, the half-maximal inhibitory concentration (IC50) in [27] amounted to 7.37 µM.
As for `N#Cc1c(/N=C/c2cc3cc(Br)ccc3[nH]2)sc2c1CCCC2`, half-maximal cytotoxicity in [1] (CC50 at 24 h) was put at 113 µM. Also, in [2], the HC50 at 1 h was more than 800 µM. Also, in [3], the “Ratio CC50/IC50” value stood at 33.6. In addition, the results for the Selectivity Index in [4] and in data set [6] were more than 237 and more than 43.2, respectively. In [5], the “Ratio CC50/EC50” value turned out to be 6.12. For the same compound, the Activity was 7.1% in [7]; 5.2% in [8]; 5.03% in [9]; 12.5% in data set [10]; 28.5% in data set [11]; 27.2% in data set [12]. Besides, the Activity in data set [13] is 51.9%; in [15], “Dose-dependent effect”; in data set [16], “Dose-dependent effect”; in data set [21], 3.5%; in data set [22], 21.7%; in [23], 76.7%. Also, in data set [25], the Activity stood at 15.8%. Besides, the outcome in data set [14], in [17] and in data set [18] was Active. Further, in [20], the result was inactive. Moreover, the selectivity ratio in data set [28] came out at 840. Also, the Ratio in [29] was more than 14800. A half-maximal effect in [26] (EC50) was put at 18.5 µM. Also, 3.37 µM corresponded to half-maximal inhibition in [27] (IC50).
For Meglumine antimoniate, the Ratio CC50/IC50 in [3] was found to be 0.04. The Selectivity Index in data set [4] turned out to be 0.016; in [6] it was 0.42. The Ratio CC50/EC50 in data set [5] came to 1.01. The result in data set [30] was Active. In addition, the result in data set [31] was inactive.

The values are drawn from ChEMBL document CHEMBL3745600, “2-Amino-thiophene derivatives present antileishmanial activity mediated by apoptosis and immunomodulation in vitro” (Eur J Med Chem, 2015).
